Source: ChEMBL document CHEMBL1146033, “Synthesis, calpain inhibitory activity, and cytotoxicity of P2-substituted proline and thiaproline peptidyl aldehydes and peptidyl alpha-ketoamides” (J Med Chem, 2006)

Legend:
Jurkat [1] = assay: Antiproliferative activity against human Jurkat cell line by MTT assay; format: functional
Method in brief: (§1)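 Cells seeded at 2000 to 15000 per well, exposed to drug at 1 to 100 µM for 96 h at 37 °C, 5% CO2; untreated wells as negative control. MTT (5 mg/mL) added for final 2-4 h, formazan dissolved in DMSO, absorbance at 595 nm. GI50 (50% reduction in living cells vs untreated) from nonlinear regression of % survival against concentration.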

HeLa = assay: Antiproliferative activity against human HeLa cell line by MTT assay; format: functional; method in brief: as §1
Jurkat [2] = assay: Inhibition of calpain-mediated production of spectrin breakdown products in Jurkat cells at 20 uM; format: functional, Homo sapiens; set-up: scale not given: the % may be the effect or the level left
Method in brief: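 Jurkat cells washed in HEPES-buffered saline, preincubated 10 min with inhibitor at 20 µM, then ionomycin (20 µM final) and Ca2+ (5 mM final) added; 60 min at 37 °C. Lysates resolved by SDS-PAGE, immunoblotted for α-spectrin and β-actin, chemiluminescence. 145/150-kDa spectrin breakdown doublet quantified by densitometry, normalized to β-actin.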

[3] = biological target: T1, Calpain-1 catalytic subunit (Sus scrofa, UniProt P35750); assay: Inhibition of porcine erythrocyte mu calpain
T1 sequence (P35750 whole entry): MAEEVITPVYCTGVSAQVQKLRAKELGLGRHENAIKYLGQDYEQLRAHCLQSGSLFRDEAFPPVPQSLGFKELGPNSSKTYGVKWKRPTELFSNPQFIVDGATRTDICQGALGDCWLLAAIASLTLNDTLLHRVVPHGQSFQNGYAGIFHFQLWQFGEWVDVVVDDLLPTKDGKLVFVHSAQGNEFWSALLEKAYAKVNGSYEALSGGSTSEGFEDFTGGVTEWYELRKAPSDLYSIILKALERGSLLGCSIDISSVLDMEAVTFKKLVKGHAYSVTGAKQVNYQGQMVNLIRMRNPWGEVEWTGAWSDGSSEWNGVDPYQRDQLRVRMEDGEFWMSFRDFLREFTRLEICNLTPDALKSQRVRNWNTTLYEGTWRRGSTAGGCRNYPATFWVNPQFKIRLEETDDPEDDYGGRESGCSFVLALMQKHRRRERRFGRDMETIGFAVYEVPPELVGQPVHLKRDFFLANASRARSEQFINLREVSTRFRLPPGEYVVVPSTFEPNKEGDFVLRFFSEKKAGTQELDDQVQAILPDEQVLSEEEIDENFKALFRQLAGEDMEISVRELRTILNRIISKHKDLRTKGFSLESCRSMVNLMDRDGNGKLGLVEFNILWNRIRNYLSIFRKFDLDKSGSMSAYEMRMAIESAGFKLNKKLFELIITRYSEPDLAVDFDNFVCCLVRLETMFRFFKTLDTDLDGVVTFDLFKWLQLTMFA
Method in brief: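 µ-Calpain (1 µg, porcine erythrocyte) in 50 mM Tris HCl pH 7.4, 50 mM NaCl, 10 mM DTT, 1 mM EDTA, 1 mM EGTA, 5 mM CaCl2, fluorogenic Suc-Leu-Tyr-AMC at 0.2 or 1.0 mM, varying inhibitor in DMSO (2% total). Ki from Dixon plots (1/v vs I) of triplicate-averaged data, intersecting lines r ≥ 0.95.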

DU-145 = assay: Antiproliferative activity against human DU145 cell line by MTT assay; format: functional; method in brief: as §1
Cathepsin B = Cathepsin B (Homo sapiens, UniProt P07858); assay: Inhibition of human liver cathepsin B
Method in brief: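 Human liver cathepsin B (1 nM) in 50 mM NaOAc pH 6.0, 1 mM EDTA, 0.5 mM DTT, with Z-Arg-Arg-AMC at 50 or 250 µM and varying inhibitor in DMSO (2% total). Ki from Dixon plots of triplicate-averaged data, intersecting lines r ≥ 0.95; selectivity ratio = cathepsin B Ki / µ-calpain Ki.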

Daudi = assay: Antiproliferative activity against human Daudi cell line by MTT assay; format: functional; method in brief: as §1
[4] = Selectivity ratio, Ki for human cathepsin B/Ki for porcine mu calpain
PC-3 = assay: Antiproliferative activity against human PC3 cell line by MTT assay; format: functional; method in brief: as §1

Row | Structure (SMILES) | GI50 (Jurkat [1]) [µM] | GI50 (HeLa) [µM] | Activity (Jurkat [2]) [%] | Ki [3] [µM] | GI50 (DU-145) [µM] | Ki (Cathepsin B) [µM] | GI50 (Daudi) [µM] | Selectivity ratio [4] | GI50 (PC-3) [µM]
1 | O=CC(Cc1ccccc1)NC(=O)[C@H]1CCCN1S(=O)(=O)c1ccc([N+](=O)[O-])cc1 (stereo not given in full) | 33.8 | 40.4 | 22.8 | 0.02 | 42.4 | 3.75 | 32.5 | 188 | 49.3
2 | Cc1ccc(S(=O)(=O)N2CSC[C@@H]2C(=O)NC(C=O)Cc2ccccc2)cc1 (stereo not given in full) | 3.21 | 4.37 | 82.4 | 0.07 | 6 | 0.119 | 2.17 | 1.7 | 5.17
3 | Cc1ccc(S(=O)(=O)N2CCC[C@@H]2C(=O)NC(C=O)Cc2ccccc2)cc1 (stereo not given in full) | 17.6 | 48.9 |  | 0.081 | 45.2 | 12.1 | 16.7 | 151 | 40.1
4 | COc1ccc(S(=O)(=O)N2CCC[C@@H]2C(=O)NC(C=O)Cc2ccccc2)cc1 (mixture of isomers) | 25.4 | 38.5 |  | 0.037 | 63.2 | 1.48 | 35.3 | 40 | 19.7
5 | O=CC(Cc1ccccc1)NC(=O)[C@H]1CSCN1S(=O)(=O)c1ccc(I)cc1 (mixture of isomers) | 5.97 | 5.42 |  | 0.042 | 6.29 | 0.11 | 4.48 | 2.61 | 6.38
6 | Cc1ccc(S(=O)(=O)N2CCC[C@@H]2C(=O)NC(Cc2ccccc2)C(=O)C(=O)NCCc2ccccc2)cc1 (mixture of isomers) | 21.9 | 22.9 |  | 0.85 | 22.6 | 6.9 | 19.6 | 8.12 | 20.8
7 | CCCCS(=O)(=O)N1CCC[C@@H]1C(=O)NC(C=O)Cc1ccccc1 (mixture of isomers) |  |  |  | 0.313 |  | 1.48 |  | 4.72 | 
8 | O=CC(Cc1ccccc1)NC(=O)[C@H]1CSCN1S(=O)(=O)c1ccc(Br)cc1 (mixture of isomers) |  |  |  | 0.074 |  | 0.09 |  | 1.21 | 
9 | O=CC(Cc1ccccc1)NC(=O)[C@H]1CCCN1S(=O)(=O)c1ccc(Br)cc1 (mixture of isomers) |  |  |  | 0.128 |  | 4.42 |  | 34.5 | 
10 | O=CC(Cc1ccccc1)NC(=O)[C@H]1CCCN1S(=O)(=O)c1ccc(Cl)cc1 (mixture of isomers) |  |  |  | 0.141 |  | 5.4 |  | 38.2 | 
11 | O=CC(Cc1ccccc1)NC(=O)[C@H]1CCCN1S(=O)(=O)c1ccc(F)cc1 (mixture of isomers) | 24.2 | 27.4 |  | 0.386 | 24.8 | 6.99 | 24.8 | 18.1 | 27.1
12 | COc1ccc(S(=O)(=O)N2CCC[C@@H]2C(=O)NC(Cc2ccccc2)C(=O)C(=O)NCCc2ccccc2)cc1 (mixture of isomers) | 23.8 | 31.4 |  | 0.45 | 30 | 2.59 | 22.4 | 5.7 | 14.6
13 | O=CC(Cc1ccccc1)NC(=O)[C@H]1CCCN1S(=O)(=O)c1ccccc1[N+](=O)[O-] (mixture of isomers) |  |  |  | 0.424 |  | 4.61 |  | 10.9 | 
14 | O=CC(Cc1ccccc1)NC(=O)[C@H]1CCCN1S(=O)(=O)c1ccccc1 (mixture of isomers) |  |  |  | 0.196 |  | 2.47 |  | 13 | 
15 | O=CC(Cc1ccccc1)NC(=O)[C@H]1CCCN1S(=O)(=O)c1cccc2ccccc12 (mixture of isomers) |  |  |  | 0.191 |  | 2.54 |  | 13 | 
16 | O=CC(Cc1ccccc1)NC(=O)[C@H]1CSCN1S(=O)(=O)c1ccc(F)cc1 (mixture of isomers) | 6.13 | 7.12 |  | 0.11 | 6.22 | 0.34 | 3.54 | 3.09 | 7.04
17 | O=CC(Cc1ccccc1)NC(=O)[C@H]1CSCN1S(=O)(=O)c1ccc(Cl)cc1 (mixture of isomers) |  |  |  | 0.09 |  | 0.23 |  | 2.5 | 
18 | CC(C)S(=O)(=O)N1CCC[C@@H]1C(=O)NC(C=O)Cc1ccccc1 (mixture of isomers) |  |  |  | 0.836 |  | 3.5 |  | 1.19 | 
19 | O=CC(Cc1ccccc1)NC(=O)[C@H]1CCCN1S(=O)(=O)c1ccc(I)cc1 (mixture of isomers) |  |  |  | 0.033 |  | 4.18 |  | 131 | 
20 | O=CC(Cc1ccccc1)NC(=O)[C@H]1CCCN1S(=O)(=O)c1cccc([N+](=O)[O-])c1 (mixture of isomers) |  |  |  | 0.256 |  | 5.45 |  | 21.3 | 
21 | O=C(NCCc1ccccc1)C(=O)C(Cc1ccccc1)NC(=O)[C@H]1CCCN1S(=O)(=O)c1ccc([N+](=O)[O-])cc1 (mixture of isomers) | 21.3 | 27.6 |  | 0.28 | 31.8 | 12.1 | 23.1 | 18.1 | 27.8
